Experimental data from ChEMBL document CHEMBL1148923, “Novel cassane and cleistanthane diterpenes from Myrospermum frutescens: absolute stereochemistry of the cassane diterpene series” (J Nat Prod, 2004).

Experiments:
Trypanosoma cruzi [1] = assay: Antitrypanosomal activity against extracellular Trypanosoma cruzi Tulahuen clone C4; assay type: functional, organism-based
Trypanosoma cruzi [2] = assay: Antitrypanosomal activity against intracellular Trypanosoma cruzi Tulahuen clone C4 assessed as cleavage of […]; assay type: functional, organism-based
In short: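 Transgenic T. cruzi (Tulahuen strain, clone C4) expressing β-galactosidase were exposed to added compound. Growth of the intracellular form was read as cleavage of chlorophenol red-β-D-galactoside (CPRG) at 570 nm.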

Vero = assay: Cytotoxicity against african green monkey Vero cells after 4 hrs by MTT assay; assay type: cell-based; details: Chlorocebus sabaeus
In short: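 Adherent Vero cells were treated with compound and incubated 4 h at 37°. Viability was read from MTT reduction in an ELISA reader at 570 nm.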

## C=CC1=C(C)[C@@H]2CC[C@H]3[C@](C)(CO)CCC[C@]3(C)[C@H]2CC1
Trypanosoma cruzi [1]
  IC50: 48 µM

## C=CC1=C(C)[C@@H]2C[C@@H](OC(C)=O)[C@H]3[C@](C)(CO)CCC[C@]3(C)[C@H]2CC1
Trypanosoma cruzi [2]
  IC50: 76.5 µM
Vero
  IC50: 178 µM
Trypanosoma cruzi [1]
  IC50: 56.7 µM

## C[C@]1(CO)CCC[C@]2(C)[C@H]3CC(=O)[C@@]4(C)[C@@H]([C@@H]3CC[C@@H]12)[C@@H]4CO
Vero
  IC50: 433 µM

## C=CC1=C(C)[C@@H]2CC(=O)[C@H]3[C@](C)(COC(C)=O)CCC[C@]3(C)[C@H]2CC1
Trypanosoma cruzi [2]
  IC50: 79.1 µM
Vero
  IC50: 238 µM
Trypanosoma cruzi [1]
  IC50: 17.7 µM

## CC(=O)OC[C@]1(C)CCC[C@]2(C)[C@H]3CCC(C=O)=C(C)[C@@H]3CC(=O)[C@@H]12
Trypanosoma cruzi [2]
  IC50: 61.4 µM
Vero
  IC50: 416 µM
Trypanosoma cruzi [1]
  IC50: 40.4 µM

## C=CC1=C(C)[C@@H]2C[C@@H](O)[C@H]3[C@](C)(CO)CCC[C@]3(C)[C@H]2CC1
Trypanosoma cruzi [2]
  IC50: 16 µM

## C=CC1=C(C)[C@@H]2C[C@@H](O)[C@H]3[C@](C)(COC(C)=O)CCC[C@]3(C)[C@H]2CC1
Trypanosoma cruzi [1]
  IC50: 11 µM

## C=C[C@@]1(O)CC[C@H]2[C@@H](C[C@@H](O)[C@H]3[C@](C)(COC(C)=O)CCC[C@]23C)C1=C
Trypanosoma cruzi [1]
  IC50: 16 µM

## CO[C@@]12C[C@H]3[C@@H]([C@@H](O)[C@@H](OC(C)=O)[C@H]4[C@](C)(COC(C)=O)CCC[C@]34C)[C@@H](C)C1=CC(=O)O2 [CHAGRESLACTONE]
Vero
  IC50: 225 µM
Trypanosoma cruzi [1]
  IC50: 75 µM

## C=CC1=C(CO)[C@@H]2C[C@@H](O)[C@H]3[C@](C)(COC(C)=O)CCC[C@]3(C)[C@H]2CC1 [CHAGRESNOL]
Trypanosoma cruzi [2]
  IC50: 76 µM
Vero
  IC50: 156 µM
Trypanosoma cruzi [1]
  IC50: 38.8 µM

## CC(=O)OC[C@H]1[C@@H]2[C@@H]3CC[C@H]4[C@@](C)(CO)CCC[C@]4(C)[C@H]3CC(=O)[C@@]21C [CHAGRESNONE]
Trypanosoma cruzi [2]
  IC50: 95.5 µM
Vero
  IC50: 448 µM
Trypanosoma cruzi [1]
  IC50: 56.9 µM
